Laboratory results as given in ChEMBL document CHEMBL2417527, “Prenylated and geranylated flavonoids increase production of reactive oxygen species in mouse macrophages but inhibit the inflammatory response” (J Nat Prod, 2013).
The source made the active and inactive calls. The calls are words filed in the database; no cut-off is given here.

Columns and labels:
J774.A1 [1] = test: Reduction of LPS-induced COX2 expression in mouse J774A1 cells at 1.25 uM pretreated 1 hr before LPS challenge measured after 24 hrs; assay type: functional, cell-based
Method in brief: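 Macrophages were pretreated with 1.25 μM compound for 1 h, then stimulated with 1 μg/mL LPS for 24 h. Lysates (40 μg protein) were run on 12% gels and blotted to PVDF. COX-2 was detected with antibody at 1:500 and normalized to β-actin by densitometry. Four independent experiments.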

J774.A1 [2] = test: Induction of ROS production in LPS-stimulated mouse J774A1 cells at 1.25 uM after 30 mins by flow cytometry relative to control; assay type: functional
J774.A1 [3] = test: Induction of ROS production in mouse J774A1 cells at 1.25 uM after 30 mins by flow cytometry relative to control; assay type: functional
Method in brief: (§1)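 Cells were grown to 80–90% confluence and switched to serum-free DMEM. They were loaded with 10 μM DCFH2-DA for 1 h, and compound (0.25 or 1.25 μM, 0.1% DMSO) was added for the final 30 min. Cells were washed, scraped off in PBS/lidocaine, and DCF was measured by flow cytometry (ex 488/em 525 nm). Results were compared with vehicle-treated cells; mean ± SE of four experiments.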

J774.A1 [4] = test: Induction of ROS production in mouse J774A1 cells at 0.25 uM after 30 mins by flow cytometry relative to control; assay type: functional; method in brief: as §1
[5] = Antioxidant activity assessed as NADH/phenazine methosulfate generated superoxide anion scavenging after 2 mins by NBT reduction assay; assay type: functional
Method in brief: (§2)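 Superoxide was generated by NADH/PMS. Final concentrations were 19 mM phosphate buffer (pH 7.4), compound in DMSO at 12.5–1000 μM, 166 μM NADH, 43.3 μM NBT and 2.7 μM PMS. NBT reduction to diformazan was read as absorbance at 560 nm after 2 min of mixing at room temperature. Five independent experiments were run, each in triplicate.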

J774.A1 [6] = test: Induction of ROS production in mouse J774A1 cells at 1.25 uM after 24 hrs by flow cytometry relative to control
[7] = Antioxidant activity assessed as hydrogen peroxide radical scavenging activity by chemiluminescence method; assay type: functional
Method in brief: (§3)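 Lucigenin chemiluminescence was used. Each reaction contained 50 mM Tris-HCl (pH 7.4), compound in DMSO at 125–1000 μM, 800 μM lucigenin and 1% (v/v) H2O2. Luminescence was read at 37 °C immediately after mixing. Five independent experiments were run, each in triplicate.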

[8] = Antioxidant activity assessed as hypochlorous acid scavenging activity by fluorescence assay; assay type: functional
Method in brief: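 Oxidation of dihydrorhodamine 123 to rhodamine was followed. Final concentrations were 100 mM phosphate buffer (pH 7.4), compound in methanol at 0.625–100 μM, 5 μM DHR and 5 μM HClO. Fluorescence (ex 485, em 528 nm) was read at 37 °C immediately after mixing. Five independent experiments were run, each in triplicate.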

J774.A1 [9] = test: Induction of ROS production in LPS-stimulated mouse J774A1 cells at 0.25 to 1.25 uM after 24 hrs by flow cytometry; assay type: functional, cell-based
Method in brief: (§4)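 Macrophages in serum-free DMEM were pretreated with compound (0.25 or 1.25 μM) for 1 h. E. coli 0111:B4 LPS (1 μg/mL) was then added for 24 h, with DCFH2-DA added 30 min before the end. DCF fluorescence was measured by flow cytometry (ex 488/em 525 nm). Results were compared with cells given vehicle plus LPS.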

J774.A1 [10] = test: Induction of ROS production in mouse J774A1 cells at 0.25 to 1.25 uM after 30 mins by flow cytometry relative to control; assay type: functional; method in brief: as §1
J774.A1 [11] = test: Effect on ROS production in LPS-stimulated mouse J774A1 cells at 0.25 to 1.25 uM after 30 mins by flow cytometry; assay type: functional, cell-based
[12] = Antioxidant activity assessed as NADH/phenazine methosulfate generated superoxide anion scavenging at 1 mM after 2 mins by NBT reduction assay; assay type: functional; method in brief: as §2
[13] = Antioxidant activity assessed as hydrogen peroxide radical scavenging activity at 1 mM by chemiluminescence method; assay type: functional; method in brief: as §3
J774.A1 [14] = test: Reduction of ROS production in LPS-stimulated mouse J774A1 cells at 0.25 to 1.25 uM after 30 mins by flow cytometry; assay type: functional, cell-based
J774.A1 [15] = test: Reduction of ROS production in LPS-stimulated mouse J774A1 cells at 0.25 to 1.25 uM after 24 hrs by flow cytometry; assay type: functional, cell-based; method in brief: as §4

Row | IC50 [5] [µM] | IC50 [7] [µM] | IC50 [8] [µM] | SMILES | Activity (J774.A1 [1]) | fold change (FC) (J774.A1 [2]) | fold change (FC) (J774.A1 [3]) | fold change (FC) (J774.A1 [4]) | fold change (FC) (J774.A1 [6]) | Activity (J774.A1 [9]) | fold change (FC) (J774.A1 [10]) | Activity (J774.A1 [11]) | Activity [12] [%] | Activity [13] [%] | Activity (J774.A1 [14]) | Activity (J774.A1 [15])
1 | 219 | 641 | 1.8 | CC(C)=CCc1c(-c2ccc(O)cc2O)oc2cc3c(c(O)c2c1=O)C=CC(C)(C)O3 [CUDRAFLAVONE B] | inactive | 1.71 | 3.12 | 2.13 | 2 | Active |  |  |  |  |  | 
2 | 41.2 | 554 | 2.3 | CC(C)=CCC/C(C)=C/Cc1c(O)cc2c(c1O)C(=O)C[C@@H](c1ccc(O)c(O)c1)O2 [NYMPHAEOL A] | Active |  |  |  | 0.79 |  | 0.95 | inactive |  |  |  | 
3 | > 1000 | > 1000 | 31 | CC(C)=CCc1c2c(c3occ(-c4ccc(O)cc4)c(=O)c3c1O)C=CC(C)(C)O2 [OSAJIN] |  | 1.59 |  |  |  | Active | 0.95 |  | 39 | 17 |  | 
4 | 73.3 | 899 | 9.1 | CC(C)=CCc1c2c(c3occ(-c4ccc(O)c(O)c4)c(=O)c3c1O)C=CC(C)(C)O2 [POMIFERIN] |  |  |  |  |  |  | 0.95 |  |  |  | Active | Active
